{"source": "paper PMC2233868", "about": "(The Journal of General Physiology, 2002)", "key": {"[1]": {"system": "volume-regulated anion channels (VRAC)", "assay": "Whole cell membrane current", "details": "for membrane leakiness: extracellular ATP 10 mM or higher, high concentrations of ADP; for r = k12(0)/k10(0) / δ, electrical distance of binding site inside the channel: pooled cells; for voltage dependence of VRAC block / effect on outward component of VRAC current: total nucleotide concentration 1 mM; for effect on outward component of VRAC current: HTS 17%"}, "[2]": {"system": "bovine aortic endothelial cells (BAEC)", "format": "cell-based"}, "[3]": {"system": "cultured ciliary epithelial cells", "details": "ref Mitchell et al., 1998; cited from earlier work"}, "prostate cancer cells": {"system": "prostate cancer cells", "details": "ref Sauer et al., 2000; cited from earlier work"}, "[4]": {"system": "bovine aortic endothelial cells (BAEC)", "details": "disruption of the actin cytoskeleton; ref Koyama et al., 2001; cited from earlier work"}, "[5]": {"system": "bovine aortic endothelial cells (BAEC)", "assay": "HTS-induced NO production, DAF-2 fluorescence", "format": "cell-based", "method_in_brief": "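NO was imaged with DAF-2 in first-subculture bovine aortic endothelial cells bathed in modified Krebs solution (1.5 mM Ca2+, pH 7.3), made hypotonic with distilled water. Fluorescence in each experiment was normalized to a reference image taken before the hypotonic challenge. n = cells examined; mean ± SEM; Student's unpaired t test, P < 0.05 significant.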"}, "[6]": {"system": "bovine aortic endothelial cells (BAEC)", "assay": "HTS-induced Ca2+ oscillations, fura-2 fluorescence", "format": "cell-based", "details": "HTS 40%; glibenclamide 100 μM"}, "[7]": {"system": "bovine aortic endothelial cells (BAEC)", "assay": "Ca2+ transients induced by exogenously applied ATP, fura-2", "format": "cell-based", "details": "exogenous ATP 1 μM", "method_in_brief": "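[Ca2+]i tracked by fura-2 fluorescence using digital fluorescence microscopy at room temperature (20–25°C). Mean ± SEM; Student's unpaired t test, P < 0.05 significant.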"}, "[8]": {"system": "VRAC currents in BC3H1 and C2C12 cells", "details": "concentrations up to 100 μM; ref Voets et al., 1997; cited from earlier work"}, "[9]": {"system": "large conductance anion channel (368 pS)", "details": "ref Li et al., 2000; cited from earlier work"}, "[10]": {"details": "10 or 20 mM extracellular ADP, extracellular Cl− 2 mM"}, "[11]": {"details": "fit to simplified Eq. 2, total nucleotide 1 mM"}, "[12]": {"details": "representative data, Figs. 4 C (dashed line) and 5 B, Eq. 2"}, "[13]": {"details": "fit to Eq. 1, extracellular ATP total 1 mM"}, "[14]": {"details": "representative cell, Fig. 4 C solid line, Eq. 1"}, "[15]": {"details": "20% HTS, 10 min, fluoxetine 1 μM, glibenclamide 100 μM, tamoxifen 10 μM, verapamil 10 μM, P < 0.01"}}, "note": "Several values for one entry are separate records, joined by “and”; a condition that tells them apart may be missing. Equal values may be shown once. Entries after “also recorded” stand apart in the source; their conditions may differ. Read-outs that look alike come from different tables or passages of the source."}
{"smiles": "Nc1ncnc2c1ncn2[C@@H]1O[C@H](COP(=O)(O)OP(=O)(O)O)[C@@H](O)[C@H]1O", "note": "[ADP]", "values": [{"measurement": "effect on outward component of VRAC current in low Cl− hypotonic solution", "setting": "[1]; 1 mM extracellular ADP, extracellular Cl− 2 mM", "result": "still inhibited"}, {"measurement": "effect on inward current in low Cl− hypotonic solution", "setting": "[1]; [10]", "result": "virtually no effect"}, {"measurement": "effect on outward current in low Cl− hypotonic solution", "setting": "[1]; [10]", "result": "significantly enhanced"}, {"measurement": "membrane leakiness", "setting": "[1]", "result": "did not cause membrane leakiness"}, {"measurement": "r = k12(0)/k10(0)", "setting": "[1]; [11]", "result": "0.23 ± 0.05"}, {"measurement": "δ, electrical distance of binding site inside the channel", "setting": "[1]; [11]", "result": "0.48 ± 0.01"}, {"measurement": "r of the fitted curve", "setting": "[1]; [12]", "result": 0.26}, {"measurement": "δ of the fitted curve", "setting": "[1]; [12]", "result": 0.40}, {"measurement": "voltage dependence of VRAC block", "setting": "[1]", "result": "less voltage sensitive; also recorded: bell-shaped voltage-dependent inhibition"}]}
{"smiles": "Nc1ncnc2c1ncn2[C@@H]1O[C@H](COP(=O)(O)O)[C@@H](O)[C@H]1O", "note": "[AMP]", "values": [{"measurement": "voltage dependence of VRAC block", "setting": "[1]", "result": "weakly voltage-dependent"}]}
{"smiles": "Nc1ncnc2c1ncn2[C@@H]1O[C@H](COP(=O)(O)OP(=O)(O)OP(=O)(O)O)[C@@H](O)[C@H]1O", "note": "[ATP]", "values": [{"measurement": "activation of a VRAC-like current in isotonic solutions", "setting": "[1]; exogenous ATP, isotonic solution", "result": "did not activate"}, {"measurement": "membrane leakiness", "setting": "[1]", "result": "induced membrane leakiness"}, {"measurement": "membrane potential of maximum inhibition of outward VRAC current", "setting": "[1]; extracellular ATP total 1 mM, free 0.15 mM", "result": "30–40 mV"}, {"measurement": "r = k12(0)/k10(0)", "setting": "[1]; [13]", "result": "0.38 ± 0.08"}, {"measurement": "δ, electrical distance of binding site inside the channel", "setting": "[1]; [13]", "result": "0.41 and 0.41 ± 0.03"}, {"measurement": "r = k12(0)/k10(0)", "setting": "[1]; [11]", "result": "0.42 ± 0.16"}, {"measurement": "δ, electrical distance of binding site inside the channel", "setting": "[1]; [11]", "result": "0.42 ± 0.02"}, {"measurement": "r of the fitted curve", "setting": "[1]; [14]", "result": 0.29}, {"measurement": "δ of the fitted curve", "setting": "[1]; [14]", "result": 0.42}, {"measurement": "r of the fitted curve", "setting": "[1]; [12]", "result": 0.22}, {"measurement": "δ of the fitted curve", "setting": "[1]; [12]", "result": 0.43}, {"measurement": "voltage dependence of VRAC block", "setting": "[1]", "result": "marked voltage dependency"}, {"measurement": "effect on outward component of VRAC current", "setting": "[1]", "result": "inhibited"}]}
{"smiles": "C[C@H]1CCC/C=C/[C@@H]2C[C@H](O)C[C@H]2[C@H](O)/C=C/C(=O)O1", "note": "[Brefeldin A, brefeldin A]", "values": [{"measurement": "effect on HTS-induced ATP release", "setting": "[2]; pretreated with 3 μg/ml for 2.5 h, HTS 20%", "result": "did not, however, affect"}, {"measurement": "effect on HTS-induced VRAC currents", "setting": "[1]; pretreated with 3 μg/ml for 2.5 h, HTS 20%, −50 mV and 100 mV", "result": "did not, however, affect"}]}
{"smiles": "Nc1ccn([C@@H]2O[C@H](COP(=O)(O)OP(=O)(O)OP(=O)(O)O)[C@@H](O)[C@H]2O)c(=O)n1", "note": "[CTP]", "values": [{"measurement": "r = k12(0)/k10(0)", "setting": "[1]; [11]", "result": "0.21 ± 0.09"}, {"measurement": "δ, electrical distance of binding site inside the channel", "setting": "[1]; [11]", "result": "0.47 ± 0.02"}, {"measurement": "r of the fitted curve", "setting": "[1]; [12]", "result": 0.057}, {"measurement": "δ of the fitted curve", "setting": "[1]; [12]", "result": 0.44}, {"measurement": "voltage dependence of VRAC block", "setting": "[1]", "result": "bell-shaped voltage-dependent inhibition"}]}
{"smiles": "Nc1nc2c(ncn2[C@@H]2O[C@H](COP(=O)(O)OP(=O)(O)OP(=O)(O)O)[C@@H](O)[C@H]2O)c(=O)[nH]1", "note": "[GTP]", "values": [{"measurement": "r = k12(0)/k10(0)", "setting": "[1]; [11]", "result": "0.70 ± 0.30"}, {"measurement": "δ, electrical distance of binding site inside the channel", "setting": "[1]; [11]", "result": "0.41 ± 0.06"}, {"measurement": "r of the fitted curve", "setting": "[1]; [12]", "result": 0.24}, {"measurement": "δ of the fitted curve", "setting": "[1]; [12]", "result": 0.44}, {"measurement": "voltage dependence of VRAC block", "setting": "[1]", "result": "bell-shaped voltage-dependent inhibition"}]}
{"smiles": "O=C(O)c1cc([N+](=O)[O-])ccc1NCCCc1ccccc1", "note": "[NPPB]", "values": [{"measurement": "effect on ATP release", "setting": "[3]", "result": "suppressed"}, {"measurement": "effect on ATP release", "setting": "prostate cancer cells", "result": "suppressed"}]}
{"smiles": "O=c1ccn([C@@H]2O[C@H](COP(=O)(O)OP(=O)(O)OP(=O)(O)O)[C@@H](O)[C@H]2O)c(=O)[nH]1", "note": "[UTP]", "values": [{"measurement": "r = k12(0)/k10(0)", "setting": "[1]; [11]", "result": "0.14 ± 0.05"}, {"measurement": "δ, electrical distance of binding site inside the channel", "setting": "[1]; [11]", "result": "0.39 ± 0.04"}, {"measurement": "r of the fitted curve", "setting": "[1]; [12]", "result": 0.13}, {"measurement": "δ of the fitted curve", "setting": "[1]; [12]", "result": 0.42}, {"measurement": "voltage dependence of VRAC block", "setting": "[1]", "result": "bell-shaped voltage-dependent inhibition"}]}
{"smiles": "Nc1ncnc2c1ncn2[C@@H]1O[C@H](CO)[C@@H](O)[C@H]1O", "note": "[adenosine]", "values": [{"measurement": "effect on outward component of VRAC current", "setting": "[1]", "result": "does not inhibit"}]}
{"smiles": "C=C1[C@@H](C)[C@H]2[C@H](Cc3ccccc3)NC(=O)[C@]23OC(=O)/C=C/[C@H](O)CCC[C@@H](C)C/C=C/[C@H]3[C@@H]1O", "note": "[cytochalasin B]", "values": [{"measurement": "effect on HTS-induced ATP release", "setting": "[4]", "result": "does not inhibit"}]}
{"smiles": "CNCCC(Oc1ccc(C(F)(F)F)cc1)c1ccccc1", "note": "(centres unmarked) [fluoxetine]", "values": [{"measurement": "effect on HTS-induced ATP release", "setting": "[2]; [15]", "result": "Inhibition"}, {"measurement": "effect on HTS-induced NO production", "setting": "[5]", "result": "abolished"}, {"measurement": "effect on HTS-induced Ca2+ oscillations", "setting": "[6]", "result": "abolished"}]}
{"smiles": "COc1ccc(Cl)cc1C(=O)NCCc1ccc(S(=O)(=O)NC(=O)NC2CCCCC2)cc1", "note": "[glibenclamide]", "values": [{"measurement": "effect on HTS-induced ATP release", "setting": "[2]; [15]", "result": "Inhibition"}, {"measurement": "effect on HTS-induced NO production", "setting": "[5]", "result": "abolished"}, {"measurement": "effect on ADP-induced outward current", "setting": "[1]; 100 μM, low Cl− hypotonic solution, unpublished data", "result": "suppressed"}, {"measurement": "effect on HTS-induced Ca2+ oscillations", "setting": "[6]", "result": "abolished"}, {"measurement": "effect on Ca2+ transients induced by exogenously applied ATP", "setting": "[7]", "result": "did not affect"}]}
{"smiles": "CC/C(=C(\\c1ccccc1)c1ccc(OCCN(C)C)cc1)c1ccccc1", "note": "[tamoxifen]", "values": [{"measurement": "effect on HTS-induced ATP release", "setting": "[2]; [15]", "result": "Inhibition"}, {"measurement": "effect on VRAC currents", "setting": "[8]", "result": "did not significantly inhibit"}, {"measurement": "effect on large conductance anion channel", "setting": "[9]", "result": "activates"}, {"measurement": "effect on ATP release", "setting": "prostate cancer cells", "result": "effective"}]}
{"smiles": "COc1ccc(CCN(C)CCCC(C#N)(c2ccc(OC)c(OC)c2)C(C)C)cc1OC", "note": "(centres unmarked) [verapamil]", "values": [{"measurement": "effect on HTS-induced ATP release", "setting": "[2]; [15]", "result": "Inhibition"}, {"measurement": "effect on HTS-induced NO production", "setting": "[5]", "result": "abolished"}, {"measurement": "effect on HTS-induced Ca2+ oscillations", "setting": "[6]", "result": "abolished"}]}
